Source: ChEMBL document CHEMBL1153359, “Synthesis and biological evaluation of N4-(hetero)arylsulfonylquinoxalinones as HIV-1 reverse transcriptase inhibitors” (Bioorg Med Chem, 2009)

Test system: Human immunodeficiency virus 1
Assay: Inhibition of HIV1 replication in human 293T cells preincubated 15 mins prior to infection measured after 48 hrs postinfection by luciferase reporter gene assay
Format: functional, organism-based
Conditions: Human immunodeficiency virus 1, HEK-293T
Summary of the method: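 Pseudotyped virus was made by co-transfecting 293 cells with the env-deficient HIV-1 luciferase vector pNL4-3.luc.R-E- and a VSV-G plasmid (modified calcium phosphate method). 293ET target cells were seeded at 6 × 10⁴ per well the day before infection. Compound was added 15 min before the VSVG/HIV-1 virus, with a solvent-only control. Cells were lysed 48 h post-infection.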

Row | Compound | IC50 [nM]
1 | O=C1CN(S(=O)(=O)c2cccc3cccnc23)c2cc(F)ccc2N1 | 980
2 | CC1C(=O)Nc2ccc(F)cc2N1S(=O)(=O)c1cccc2cccnc12 (stereo unspecified) | 7000
3 | CCC1C(=O)Nc2ccc(Cl)cc2N1S(=O)(=O)c1cccc2cccnc12 (stereo unspecified) | > 100000
4 | COC(=O)c1sccc1S(=O)(=O)N1CC(=O)Nc2ccc(Cl)cc21 | 830
5 | COC(=O)c1sccc1S(=O)(=O)N1c2cc(Cl)ccc2NC(=O)C1C (stereo unspecified) | 200
6 | CCC1C(=O)Nc2ccc(Cl)cc2N1S(=O)(=O)c1ccsc1C(=O)OC (stereo unspecified) | 6300
7 | COC(=O)c1sccc1S(=O)(=O)N1CC(=O)Nc2cc(C(F)(F)F)ccc21 | > 100000
8 | O=C1CN(S(=O)(=O)c2cccc3cccnc23)c2ccc(C(F)(F)F)cc2N1 | > 100000
9 | COC(=O)CC1C(=O)Nc2ccc(F)cc2N1S(=O)(=O)c1ccsc1C(=O)OC (stereo unspecified) | > 100000
10 | CC1C(=O)Nc2ccc(F)cc2N1S(=O)(=O)c1cc(Cl)sc1Cl (stereo unspecified) | > 100000
11 | CCC1C(=O)Nc2ccc(F)cc2N1S(=O)(=O)c1ccsc1C(=O)OC (stereo unspecified) | 5000
12 | N#Cc1cccc(S(=O)(=O)N2CC(=O)Nc3ccc(F)cc32)c1 | > 100000
13 | O=C1CN(S(=O)(=O)c2cccc3cccnc23)c2cc(Cl)ccc2N1 | 330
14 | CC1C(=O)Nc2ccc(F)cc2N1S(=O)(=O)c1cccc(C#N)c1 (stereo unspecified) | 55000
15 | COC(=O)c1sccc1S(=O)(=O)N1CC(=O)Nc2ccc(F)cc21 | 2020
16 | COC(=O)c1sccc1S(=O)(=O)N1c2cc(F)ccc2NC(=O)C1C (stereo unspecified) | 200
17 | CC1C(=O)Nc2ccc(Cl)cc2N1S(=O)(=O)c1cccc2cccnc12 (stereo unspecified) | 650
18 | CC1C(=O)Nc2ccc(F)cc2N1S(=O)(=O)c1ccc([N+](=O)[O-])cc1 (stereo unspecified) | > 100000
19 | COC(=O)c1sccc1S(=O)(=O)N1c2cc(F)ccc2NC(=O)C1CCSC (stereo unspecified) | > 100000
20 | O=C1Nc2ccc(Cl)cc2[C@@](C#CC2CC2)(C(F)(F)F)O1 [EFAVIRENZ] | 1.3
21 | Cc1cn([C@H]2C[C@H](N=[N+]=[N-])[C@@H](CO)O2)c(=O)[nH]c1=O [ZIDOVUDINE] | 48
